From ChEMBL document CHEMBL2016487, “Pyrazolopyrimidines as dual Akt/p70S6K inhibitors” (Bioorg Med Chem Lett, 2012)
pIC50: −log10 of the molar value.

Experiments:
[1] = Cmax in rat at 2.5 mg/kg, po; format: ADME, organism-based; design: dose 2.5 mg/kg, route oral; details: in vivo
[2] = biological target: T1, Ribosomal protein S6 kinase beta-1 (Homo sapiens, UniProt P23443); test: Inhibition of p70S6K-mediated ribosomal protein S6 phosphorylation in human PC3 cells after 3 hrs by chemiluminescence assay; format: cell-based, PC-3
T1 sequence (P23443 whole entry): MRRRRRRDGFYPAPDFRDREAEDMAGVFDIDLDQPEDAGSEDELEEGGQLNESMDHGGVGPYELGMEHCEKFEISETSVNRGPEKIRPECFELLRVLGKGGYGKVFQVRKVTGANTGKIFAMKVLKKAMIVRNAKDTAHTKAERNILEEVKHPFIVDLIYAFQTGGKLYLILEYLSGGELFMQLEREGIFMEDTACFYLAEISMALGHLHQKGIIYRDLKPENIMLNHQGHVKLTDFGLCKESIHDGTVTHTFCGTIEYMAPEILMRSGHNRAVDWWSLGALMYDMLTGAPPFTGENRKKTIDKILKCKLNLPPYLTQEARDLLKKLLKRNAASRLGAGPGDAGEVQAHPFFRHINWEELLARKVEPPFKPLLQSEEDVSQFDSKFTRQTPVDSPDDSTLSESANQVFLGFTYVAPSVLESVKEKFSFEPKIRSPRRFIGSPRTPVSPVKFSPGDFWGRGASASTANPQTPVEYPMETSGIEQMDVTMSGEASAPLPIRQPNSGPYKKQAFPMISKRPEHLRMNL
How it was run: (§1)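 A549 or PC-3 cells seeded at 7.5 × 10³ cells/well in DMEM with heat-inactivated 10% FBS, 1% penicillin–streptomycin, 1% non-essential amino acids, grown 48 h at 37 °C, 5% CO₂. Treated 3 h with compound at 1.2–300 nM, triplicate, 0.2% DMSO final. Fixed in 4% formaldehyde, blocked, probed with anti-phospho-S6 (Ser240/244) and anti-total-S6 overnight at 4 °C, chemiluminescent read-out.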

[3] = Cmax in rat at 2.5 mg/kg, iv; format: ADME, organism-based; design: dose 2.5 mg/kg, route intravenous; details: in vivo
[4] = biological target: T1, Ribosomal protein S6 kinase beta-1; test: Inhibition of p70S6K after 3 hrs by luciferase based chemiluminescence assay
[5] = Plasma concentration in mouse at 100 mg/kg after 1 hr; format: ADME, organism-based; design: dose 100 mg/kg
How it was run: (§2)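 Mouse plasma levels measured 1 and 4 h after a 100 mg/kg dose.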

[6] = Half life in rat at 2.5 mg/kg, po; format: ADME, organism-based; design: dose 2.5 mg/kg, route oral; details: in vivo
[7] = Half life in rat at 2.5 mg/kg, iv; format: ADME, organism-based; design: dose 2.5 mg/kg, route intravenous; details: in vivo
[8] = Volume of distribution in rat at 2.5 mg/kg; format: ADME, organism-based; design: dose 2.5 mg/kg; details: in vivo
[9] = Oral bioavailability in rat at 2.5 mg/kg; format: ADME, organism-based; details: in vivo
[10] = biological target: T2, RAC-alpha serine/threonine-protein kinase (Homo sapiens, UniProt P31749); test: Inhibition of AKT1-mediated GSK3beta phosphorylation in human PC3 cells after 3 hrs by chemiluminescence assay; format: cell-based, PC-3
T2 sequence (P31749 whole entry): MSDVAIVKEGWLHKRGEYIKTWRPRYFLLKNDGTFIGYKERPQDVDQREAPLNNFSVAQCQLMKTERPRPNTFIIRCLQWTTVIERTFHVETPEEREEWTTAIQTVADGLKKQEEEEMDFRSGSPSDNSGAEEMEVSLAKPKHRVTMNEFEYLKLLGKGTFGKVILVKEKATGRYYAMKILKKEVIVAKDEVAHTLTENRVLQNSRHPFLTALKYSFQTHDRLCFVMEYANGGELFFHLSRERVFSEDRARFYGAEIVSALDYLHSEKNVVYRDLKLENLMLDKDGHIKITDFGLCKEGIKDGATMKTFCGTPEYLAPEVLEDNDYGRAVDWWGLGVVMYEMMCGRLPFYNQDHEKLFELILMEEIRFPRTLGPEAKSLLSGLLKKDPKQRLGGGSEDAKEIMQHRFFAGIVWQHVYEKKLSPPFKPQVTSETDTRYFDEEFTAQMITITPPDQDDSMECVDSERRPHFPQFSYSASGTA
How it was run: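 PC-3 cells seeded at 7.5 × 10³ cells/well, grown 24 h, then serum-starved 24 h. Compound treatment 3 h in triplicate (0.2% DMSO final), followed by 100 ng/ml IGF1 for 30 min. Fixed and processed as a cell ELISA using anti-phospho-GSK3β (S9) and anti-total-GSK3β antibodies, chemiluminescent read-out.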

Rattus norvegicus [11] = test: Dose normalized AUC in rat at 2.5 mg/kg, po; format: ADME, organism-based; design: dose 2.5 mg/kg, route oral; details: in vivo
[12] = biological target: T1, Ribosomal protein S6 kinase beta-1; test: Inhibition of p70S6K-mediated ribosomal protein S6 phosphorylation in human A549 cells after 3 hrs by chemiluminescence assay; format: cell-based; how it was run: as §1
[13] = biological target: T2, RAC-alpha serine/threonine-protein kinase; test: Inhibition of AKT1 after 3 hrs by luciferase based chemiluminescence assay
[14] = Clearance in rat at 2.5 mg/kg; format: ADME, organism-based; design: dose 2.5 mg/kg; details: in vivo
[15] = Plasma concentration in mouse at 30 mg/kg after 4 hrs; format: ADME, organism-based; design: dose 30 mg/kg
Rattus norvegicus [16] = test: Dose normalized AUC in rat at 2.5 mg/kg, iv; format: ADME, organism-based; design: dose 2.5 mg/kg, route intravenous; details: in vivo
[17] = Clearance in rat at 5 mg/kg; format: ADME, organism-based; design: dose 5 mg/kg; details: in vivo
[18] = Oral bioavailability in rat at 5 mg/kg; format: ADME, organism-based; details: in vivo
[19] = Cmax in rat at 5 mg/kg, iv; format: ADME, organism-based; design: dose 5 mg/kg, route intravenous; details: in vivo
[20] = Plasma concentration in mouse at 100 mg/kg after 4 hrs; format: ADME, organism-based; design: dose 100 mg/kg; how it was run: as §2
[21] = Half life in rat at 5 mg/kg, po; format: ADME, organism-based; design: dose 5 mg/kg, route oral; details: in vivo
Rattus norvegicus [22] = test: Dose normalized AUC in rat at 5 mg/kg, po; format: ADME, organism-based; design: dose 5 mg/kg, route oral; details: in vivo
[23] = Volume of distribution in rat at 5 mg/kg; format: ADME, organism-based; design: dose 5 mg/kg; details: in vivo
Rattus norvegicus [24] = test: Dose normalized AUC in rat at 5 mg/kg, iv; format: ADME, organism-based; design: dose 5 mg/kg, route intravenous; details: in vivo
[25] = Cmax in rat at 5 mg/kg, po; format: ADME, organism-based; design: dose 5 mg/kg, route oral; details: in vivo
[26] = Half life in rat at 5 mg/kg, iv; format: ADME, organism-based; design: dose 5 mg/kg, route intravenous; details: in vivo
[27] = Volume of distribution in dog at 3 mg/kg; format: ADME, organism-based, Canis lupus familiaris; design: dose 3 mg/kg; details: in vivo
[28] = Half life in dog at 3 mg/kg, iv; format: ADME, organism-based, Canis lupus familiaris; design: dose 3 mg/kg, route intravenous; details: in vivo
PC-3 [29] = test: Anticancer activity against human PC3 prostate tumor cell xenografted model at 50 mg/kg, po qd for 15 days; format: functional; details: PC-3, 360 h, read-out: TGI
How it was run: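 PC-3 xenograft efficacy study; oral dosing at 50 mg/kg qd for 15 days, tumor growth inhibition determined.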

[30] = Cmax in dog at 3 mg/kg, iv; format: ADME, organism-based, Canis lupus familiaris; design: dose 3 mg/kg, route intravenous; details: in vivo
[31] = Half life in monkey at 3 mg/kg, iv; format: ADME, organism-based, Macaca mulatta; design: dose 3 mg/kg, route intravenous; details: rhesus monkey, in vivo
A549 [32] = test: Anticancer activity against human A549 cell xenografted model at 50 mg/kg, po qd for 2 days every 4 days; format: functional; details: read-out: TGI
PC-3 [33] = test: Inhibition of GSK3beta phosphorylation in human PC3 cells xenografted model at 100 mg/kg bid; format: functional
How it was run: (§3)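 PC-3 prostate carcinoma model; compound given at 100 mg/kg bid, five doses in total before phospho-S6, phospho-GSK3β and phospho-PRAS40 levels were measured.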

[34] = Clearance in dog at 3 mg/kg; format: ADME, organism-based, Canis lupus familiaris; design: dose 3 mg/kg; details: in vivo
Canis familiaris [35] = test: Dose normalized AUC in dog at 3 mg/kg, iv; format: ADME, organism-based, Canis lupus familiaris; design: dose 3 mg/kg, route intravenous; details: in vivo
Rhesus monkey [36] = test: Dose normalized AUC in monkey at 3 mg/kg, iv; format: ADME, organism-based, Macaca mulatta; design: dose 3 mg/kg, route intravenous; details: in vivo
[37] = Volume of distribution in monkey at 3 mg/kg; format: ADME, organism-based, Macaca mulatta; design: dose 3 mg/kg; details: rhesus monkey, in vivo
[38] = Oral bioavailability in dog at 3 mg/kg; format: ADME, organism-based, Canis lupus familiaris; details: in vivo
[39] = Half life in monkey at 3 mg/kg, po; format: ADME, organism-based, Macaca mulatta; design: dose 3 mg/kg, route oral; details: rhesus monkey, in vivo
A549 [40] = test: Anticancer activity against human A549 cell xenografted model at 100 mg/kg, po qd for 2 days every 4 days; format: functional; details: read-out: TGI
How it was run: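 A549 xenograft; oral dosing at 50 mg/kg qd, or 100 mg/kg qd for two days every 4 days; tumor growth inhibition determined.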

[41] = Cmax in monkey at 3 mg/kg, iv; format: ADME, organism-based, Macaca mulatta; design: dose 3 mg/kg, route intravenous; details: rhesus monkey, in vivo
[42] = Cmax in dog at 3 mg/kg, po; format: ADME, organism-based, Canis lupus familiaris; design: dose 3 mg/kg, route oral; details: in vivo
[43] = Half life in dog at 3 mg/kg, po; format: ADME, organism-based, Canis lupus familiaris; design: dose 3 mg/kg, route oral; details: in vivo
Rhesus monkey [44] = test: Dose normalized AUC in monkey at 3 mg/kg, po; format: ADME, organism-based, Macaca mulatta; design: dose 3 mg/kg, route oral; details: in vivo
[45] = Clearance in monkey at 3 mg/kg; format: ADME, organism-based, Macaca mulatta; design: dose 3 mg/kg; details: rhesus monkey, in vivo
Canis familiaris [46] = test: Dose normalized AUC in dog at 3 mg/kg, po; format: ADME, organism-based, Canis lupus familiaris; design: dose 3 mg/kg, route oral; details: in vivo
PC-3 [47] = test: Inhibition of PRAS40 phosphorylation in human PC3 cells xenografted model at 100 mg/kg bid; format: functional; how it was run: as §3
PC-3 [48] = test: Inhibition of ribosomal protein S6 phosphorylation in human PC3 cells xenografted model at 100 mg/kg bid; format: functional; how it was run: as §3
[49] = Cmax in monkey at 3 mg/kg, po; format: ADME, organism-based, Macaca mulatta; design: dose 3 mg/kg, route oral; details: rhesus monkey, in vivo
[50] = Oral bioavailability in monkey at 3 mg/kg; format: ADME, organism-based, Macaca mulatta; details: rhesus monkey, in vivo

Cc1noc(-c2cc(NCCN3CCCC3)c(C)c(N3CCN(c4ncnc5[nH]nc(Br)c45)CC3)c2)n1
Cmax [1]: 10 nM | pIC50 [2]: 7.33 | Cmax [3]: 370 nM | pIC50 [4]: 9.00 | concentration at 1 h [5]: 300 nM | half-life [6]: 2.9 h | half-life [7]: 2.4 h | Vd [8]: 14.2 L/kg | bioavailability [9]: 10% | pIC50 [10]: 6.18 | AUC/dose (Rattus norvegicus [11]): 0.05 µM·kg·h/mg | pIC50 [12]: 7.89 | pIC50 [13]: 8.22 | clearance [14]: 73 mL/min/kg | concentration at 4 h [15]: 100 nM | AUC/dose (Rattus norvegicus [16]): 0.45 µM·kg·h/mg

COC(=O)c1cc(NCCN2CCCC2)c(C)c(N2CCN(c3ncnc4[nH]nc(Br)c34)CC2)c1
pIC50 [2]: 7.28 | pIC50 [4]: 8.70 | pIC50 [10]: 5.73 | pIC50 [12]: 7.36 | pIC50 [13]: 8.30

CCC(=O)c1cc(NCCN2CCCC2)c(C)c(N2CCN(c3ncnc4[nH]nc(Br)c34)CC2)c1
pIC50 [2]: 7.60 | clearance [17]: 49 mL/min/kg | bioavailability [18]: 28% | Cmax [19]: 1440 nM | pIC50 [4]: 9.00 | concentration at 1 h [5]: 2000 nM | concentration at 4 h [20]: 2000 nM | half-life [21]: 2.9 h | pIC50 [10]: 6.01 | AUC/dose (Rattus norvegicus [22]): 0.15 µM·kg·h/mg | pIC50 [12]: 7.74 | Vd [23]: 10.5 L/kg | pIC50 [13]: 8.30 | AUC/dose (Rattus norvegicus [24]): 0.56 µM·kg·h/mg | Cmax [25]: 140 nM | half-life [26]: 3.1 h

Cc1c(NCCN2CCCC2)cc(C(=O)CCC(F)(F)F)cc1N1CCN(c2ncnc3[nH]nc(Br)c23)CC1 [XL-418]
Cmax [1]: 40 nM | Vd [27]: 17 L/kg | half-life [28]: 7.5 h | inhibition in vivo at 50 mg/kg (PC-3 [29]): 52% | pIC50 [2]: 7.26 | Cmax [30]: 210 nM | half-life [31]: 6.1 h | inhibition in vivo at 50 mg/kg (A549 [32]): 71% | Cmax [3]: 330 nM | pIC50 [4]: 8.70 | inhibition in vivo at 100 mg/kg (PC-3 [33]): 46% | clearance [34]: 26 mL/min/kg | concentration at 1 h [5]: 1600 nM | half-life [6]: 7.9 h | AUC/dose (Canis familiaris [35]): 0.95 µM·kg·h/mg | concentration at 4 h [20]: 3100 nM | half-life [7]: 3.5 h | Vd [8]: 12.9 L/kg | AUC/dose (Rhesus monkey [36]): 1.22 µM·kg·h/mg | bioavailability [9]: 35% | Vd [37]: 6.9 L/kg | bioavailability [38]: 58% | pIC50 [10]: 6.71 | AUC/dose (Rattus norvegicus [11]): 0.17 µM·kg·h/mg | half-life [39]: 6.4 h | inhibition in vivo at 100 mg/kg (A549 [40]): 96% | Cmax [41]: 580 nM | Cmax [42]: 100 nM | pIC50 [12]: 7.52 | half-life [43]: 10.4 h | AUC/dose (Rhesus monkey [44]): 0.94 µM·kg·h/mg | pIC50 [13]: 9.00 | clearance [45]: 20.5 mL/min/kg | AUC/dose (Canis familiaris [46]): 0.54 µM·kg·h/mg | inhibition in vivo at 100 mg/kg (PC-3 [47]): 76% | inhibition in vivo at 100 mg/kg (PC-3 [48]): 90% | clearance [14]: 45.4 mL/min/kg | Cmax [49]: 400 nM | AUC/dose (Rattus norvegicus [16]): 0.64 µM·kg·h/mg | bioavailability [50]: 77%
